Assay outcomes from PubChem.
KCNK3 inh: human KCNK3 channel inhibition, primary screen; B-score at 10 µM; O14649; CHO-KCNK3 thallium flux, FluxOR fluorescence; active compounds read low; 340,000 tested, 0.84% active; AID 602410;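 active = B-score under library mean minus 4 SD, starting fluorescence ratio at most library mean plus 5 SD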;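 also: more negative B-score means stronger inhibition of thallium flux through KCNK3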
hERG protect: hERG (human) protection from proarrhythmic block | CHO-hERG, FluxOR thallium flux, dofetilide IC70 present | activation (rescue from dofetilide block), less the hit threshold, % at 10 µM | 310,000 tested, 0.51% active | AID 1511;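 active = activation above the mean of controls blocked by dofetilide plus 5 SD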;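 also: thallium influx through hERG after potassium depolarization seen as dye fluorescence rise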
Kir21 block: inhibitors of mouse Kir2.1 inward-rectifier potassium channel. P35561. HEK293-Kir2.1, FluxOR thallium flux fluorescence; active compounds read low. B-score at 10 µM. 310,000 tested, 0.85% active;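 active = fluorescence ratio B-score at or below minus 3 SD of library scores, with starting-brightness B-score within 2 SD, cut at about -4.2 in these data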;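 also: channel flux triggered by added potassium and thallium sulfate stimulus; B-score of peak minus minimum fluorescence over baseline after thallium stimulus; more negative B-score means stronger Kir2.1 block with less thallium influx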
Target sequence (P35561 whole entry, looked up): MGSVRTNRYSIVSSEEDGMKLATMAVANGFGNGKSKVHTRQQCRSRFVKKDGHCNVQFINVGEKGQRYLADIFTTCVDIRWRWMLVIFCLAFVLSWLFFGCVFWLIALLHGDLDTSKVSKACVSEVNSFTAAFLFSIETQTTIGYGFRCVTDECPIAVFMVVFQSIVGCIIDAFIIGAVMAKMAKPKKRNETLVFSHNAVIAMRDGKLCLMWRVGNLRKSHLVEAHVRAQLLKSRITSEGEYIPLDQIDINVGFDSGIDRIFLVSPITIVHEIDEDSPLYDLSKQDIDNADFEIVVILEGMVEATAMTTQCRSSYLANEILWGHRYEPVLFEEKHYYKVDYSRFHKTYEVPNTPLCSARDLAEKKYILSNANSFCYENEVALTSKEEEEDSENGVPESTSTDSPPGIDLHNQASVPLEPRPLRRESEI
KCNQ1 block: inhibitors of human KCNQ1 potassium channel; P51787; CHO-K1 KCNQ1, FluxOR thallium flux fluorescence; active compounds read high; B-score at 10 µM; 310,000 tested, 1.3% active;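 active = compounds whose thallium flux B-score, printed positive for inhibition, exceeds three library SD while starting fluorescence stays within three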;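 also: channel opened by potassium depolarization with thallium stimulus after 20 min compound exposure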
KCNK9 inh: blocks the human KCNK9 two-pore domain potassium channel. Q9NPC2. B-score at 10 µM. 310,000 tested, 1.2% active. HEK293 KCNK9, FluxOR thallium flux fluorescence; active compounds read low;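 active = ratio B-score over 3 SD below the library mean, with starting fluorescence within 5 SD of its mean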;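 also: negative B-score means less thallium flux so channel inhibition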
KCNQ1 act: potentiates or activates the human KCNQ1 potassium channel. CHO-K1 KCNQ1, thallium flux FluxOR fluorescence; active compounds read high. B-score at 10 µM. P51787. 310,000 tested, 0.35% active;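 active = fluorescence ratio B-score, a plate-corrected score, at least three library SD, with initial intensity B-score within 5 SD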
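Assay system: CHO-K1 cells stably expressing KCNQ1; Medium: assay buffer with matched DMSO; Also added: K+/Tl+ depolarizing stimulus; Dosing: single dose; Timing: dye 90 min, compound 20 min, room temperature; Measured by: kinetic FluxOR thallium fluorescence, 10-s 1-Hz baseline, 110-s post-stimulus read; Read-out: peak-minus-minimum fluorescence over initial fluorescence, negative-control normalized, B-scored.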
KCNK9 block conf: human KCNK9 inhibitor confirmation. inhibition, % at 10 µM. HEK293 KCNK9 cells, FluxOR thallium flux fluorescence. shares compounds with KCNK9 inh. 4,900 tested, 43% active;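 active = thallium signal inhibited by more than 5 SD of the compound-free buffer control wells, on both duplicate plates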
Kir2-1 spec: mouse Kir2.1 off-target activity of KCNK9 modulators. shares compounds with KCNK9 inh. Kir2.1 cells, FluxOR thallium flux fluorescence. inhibition, % at 10 µM. 4,900 tested, 4% active;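 active = thallium signal drop more than 5 SD beyond the mean of the no-compound control wells, seen in both duplicate plates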;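 also: signal is fluorescence rise after thallium addition divided by baseline fluorescence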
KCNK9 uninduced: second counter-screen for KCNK9 modulators: effect in non-induced cells. shares compounds with KCNK9 inh. non-induced KCNK9-HEK293, FluxOR thallium flux. inhibition, % at 10 µM. 4,900 tested, 40% active;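 active = thallium signal drop beyond 5 SD of the untreated control mean, on both duplicate plates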
Each line names hits and unclear results; the compound was inactive in the other large screens (follow-up assays come after a bar, where shown). Compounds with a hit are over-represented: about 3.7% of the library has one in this group of screens.

CCOC(=O)c1cnc2ccc(OCC)cc2c1NCc1ccccc1OC	none
CCn1c2c(c(=N)c3c1CCC3)CCCC2	none
O=C1/C(=C\c2cc(Br)cc(Br)c2O)SC(=S)N1Cc1ccccc1	none
O=c1c2sccc2nc(SCc2ccc([N+](=O)[O-])cc2)n1Cc1ccccn1	KCNK9 inh -9.57 | KCNK9 block conf 74.0% | Kir2-1 spec inactive | KCNK9 uninduced 27.5%
Cc1ccc(CN2C(=O)C(Cc3ccccc3)Nc3ncnc(N4CCCCC4)c32)cc1 (stereo not drawn)	KCNK9 inh -14 | KCNK9 block conf 64% | Kir2-1 spec inactive | KCNK9 uninduced 38%
Cc1ccc(Cl)cc1Nc1nc(-c2sc(NC(=O)c3ccco3)nc2C)cs1	KCNK9 inh -11.8 | KCNK9 block conf 34.5% | Kir2-1 spec inactive | KCNK9 uninduced inactive
CC(=O)Nc1ccc(NC(=S)Nc2ccccc2)cc1	none
CCc1ccccc1-n1nnc(-c2ccccc2)n1	none
COC(=O)C1=C(C)N=C2SCCC(=O)N2C1c1cc(Br)ccc1OC (stereo not drawn)	none
CCC(=O)N(Cc1cc(=O)[nH]c2ccccc12)c1ccc(C)cc1C	none
CCC(C(=O)N(C(C)C)C(C)C)c1ccccc1 (stereo not drawn)	none (no result: hERG protect, Kir21 block, KCNQ1 block, KCNK9 inh, KCNQ1 act)
Cc1nc(NCc2ccccn2)c2c3c(sc2n1)CCCC3	none | KCNK9 block conf inactive | Kir2-1 spec inactive | KCNK9 uninduced inactive
C=CCn1c(COc2ccc3c(c2)CCCC3)nnc1SCC(=O)Nc1cccc(SC)c1	KCNQ1 block 9 | KCNK9 block conf inactive | Kir2-1 spec inactive | KCNK9 uninduced 30%
CCC(C)NS(=O)(=O)c1ccc(-c2csnn2)s1 (stereo not drawn)	none
COc1ccc(-c2noc(CNC(=O)c3ccoc3C)n2)cc1	none
Cc1ccc(C(=O)OCCN2CCN(c3ncc(C(F)(F)F)cc3Cl)CC2)cc1	none | KCNK9 block conf inactive | Kir2-1 spec inactive | KCNK9 uninduced inactive
COc1ccc(Oc2ccc(/C=C/C(=O)c3cccc(OC)c3)cc2[N+](=O)[O-])cc1	none
CCCNC(=O)C1(CC2CC(c3ccccc3)=NO2)CCN(C(=O)C2CCCC2)CC1 (stereo not drawn)	none (no result: hERG protect, Kir21 block, KCNQ1 block, KCNK9 inh, KCNQ1 act)
COc1cccc(C(=O)N(Cc2nc(-c3cccc(C)c3)no2)C(C)C)c1OC	none | KCNK9 block conf inactive | Kir2-1 spec inactive | KCNK9 uninduced inactive
CSCc1cc(N2CCOCC2)nc(SCc2ccc(Cl)c(Cl)c2)n1	KCNK9 inh -9.22 | KCNK9 block conf 31.0% | Kir2-1 spec inactive | KCNK9 uninduced 37.5%
CC(OC(=O)C1CC1C)C(=O)Nc1ccc(Cl)cn1 (stereo not drawn)	none (no result: hERG protect, Kir21 block, KCNQ1 block, KCNK9 inh, KCNQ1 act)
C/C(=N\NC(=O)COc1ccc(C(C)(C)C)cc1)c1cc2ccccc2o1	none | KCNK9 block conf inactive | Kir2-1 spec inactive | KCNK9 uninduced inactive
CN(CC(=O)Nc1c(Cl)cccc1Cl)C(=O)c1cc2ccccc2cc1O	none
O=C(COc1ccc(Br)cc1)NCCNC(=O)c1ccccn1	none
COCC1CCCCN1C(=O)c1cc(COc2ccc3ncccc3c2)on1 (stereo not drawn)	none
COc1ccc(-c2sc(NC(C)=O)nc2-c2ccccc2)cc1	none
Cc1cccc(-c2noc(CN(C(=O)C(c3ccccc3)c3ccccc3)C(C)C)n2)c1	KCNK3 inh -12, KCNQ1 block 6, KCNK9 inh -17 | KCNK9 block conf 54% | Kir2-1 spec inactive | KCNK9 uninduced inactive
COC(=O)c1sc(NC(=O)COc2ccc(OC)cc2)nc1C	none
CCOC(=O)/C(=N\Nc1cc(C(F)(F)F)ccc1Cl)N(CC)CC	KCNK9 inh -13 | KCNK9 block conf 54% | Kir2-1 spec inactive | KCNK9 uninduced 42%
COc1ccc(OC)c(C2=NS(=O)(=O)N(C)C(C(=O)NCc3ccco3)=C2)c1	none
O=C(OCCN1CCN(c2ncc(C(F)(F)F)cc2Cl)CC1)c1ccc(F)cc1	none
CSc1ccc(C(=O)C2CCCN(C(=O)c3cccc(N4CCOCC4)c3)C2)cc1 (stereo not drawn)	none | KCNK9 block conf inactive | Kir2-1 spec inactive | KCNK9 uninduced inactive
COCCCNC(=O)CC1C[C@H](C(=O)N2CCOCC2)[C@@]2(C)c3[nH]c4ccc(OC)cc4c3CCN2C1=O (stereo partly drawn)	none (no result: hERG protect, Kir21 block, KCNQ1 block, KCNK9 inh, KCNQ1 act)
COc1cc(CN(C)CC2CCCN(CCc3ccccc3F)C2)cc(Cl)c1OC (stereo not drawn)	Kir21 block -4.88 | KCNK9 block conf inactive | Kir2-1 spec inactive | KCNK9 uninduced inactive
CCCOP(=O)(OCCC)C(Nc1ccc(C(=O)O)cc1)c1ccccc1 (stereo not drawn)	none
COc1ccc(OC)c(S(=O)(=O)N2CCC(C(=O)Nc3cc(C)ccc3C)CC2)c1	KCNK9 inh -10 | KCNK9 block conf inactive | Kir2-1 spec inactive | KCNK9 uninduced inactive
CCn1cc(CCCC(=O)NCc2cccc(OC)c2)c2ccccc21	none | KCNK9 block conf inactive | Kir2-1 spec inactive | KCNK9 uninduced inactive
COc1ccc(-c2oc(NC(C)=O)c(C#N)c2-c2ccc(OC)cc2)cc1	none
Cc1cc(C)n(C(=O)N(c2ccccc2)c2ccccc2)n1	none
CCC(=O)NC(=S)NNC(=O)c1ccc(O)cc1	KCNK9 inh -8.22 | KCNK9 block conf inactive | Kir2-1 spec inactive | KCNK9 uninduced 27.0%
Cc1cc(C)cc(NC(=O)Cn2c(-c3ccccc3Cl)nc3ccccc32)c1	none
Cc1cccc(Nc2nc(NCc3ccco3)c3ccccc3n2)c1	Kir21 block -14, KCNQ1 block 10, KCNK9 inh -8.1 | KCNK9 block conf 49% | Kir2-1 spec 86% | KCNK9 uninduced inactive
O=C(CCCN1CCOCC1)c1ccc2c(c1)OCCO2	none
CCCn1ccnc1SCC(=O)Nc1c(C)n(C)n(-c2ccccc2)c1=O	none (no result: hERG protect, Kir21 block, KCNQ1 block, KCNK9 inh, KCNQ1 act)
